Assay results gathered from unrelated publications.
Lines come from different studies, so protocols differ.
TDP1: Tyrosyl-DNA phosphodiesterase 1 (TDP1, Homo sapiens, UniProt Q9NUW8)
MAOA: Amine oxidase [flavin-containing] A (MAOA, Homo sapiens, UniProt P21397)
PRMT3: Protein arginine N-methyltransferase 3 (PRMT3, Homo sapiens, UniProt O60678)
LDHA: L-lactate dehydrogenase A chain (LDHA, Homo sapiens, UniProt P00338)
GSR: Glutathione reductase, mitochondrial (GSR, Homo sapiens, UniProt P00390)
MAP3K7: Mitogen-activated protein kinase kinase kinase 7 (MAP3K7, Homo sapiens, UniProt O43318)
SLC22A6: Solute carrier family 22 member 6 (SLC22A6, Homo sapiens, UniProt Q4U2R8)
PTK2: Focal adhesion kinase 1 (PTK2, Homo sapiens, UniProt Q05397)
NTRK1: High affinity nerve growth factor receptor (NTRK1, Homo sapiens, UniProt P04629)
RIPK2: Receptor-interacting serine/threonine-protein kinase 2 (RIPK2, Homo sapiens, UniProt O43353)

COc1cc2c(OC)nc3c4cc5c(cc4cc(OCCCN4CCC(N6CCCCC6)CC4)c3c2cc1OC)OCO5
IC50 (TDP1; enzyme activity, inhibitor): 11 µM

CC1(C)C(/C=C/C=C2/N(CCCc3ccccc3)c3ccc(Cl)cc3C2(C)C)=[N+](CCCc2ccccc2)c2ccc(Cl)cc21
IC50 (Protein arginine N-methyltransferase 5 (PRMT5, Homo sapiens, UniProt O14744); enzyme activity, inhibitor, radiometric): 2.19 µM

O=c1cc(-c2ccc(O)cc2)oc2cc(O)c([C@@H]3O[C@H](CO)[C@@H](O)[C@H](O)[C@H]3O)c(O)c12
IC50 (MAOA; enzyme activity, inhibitor): 25.8 µM

C(/C=C/c1sc2c3ccccc3ccc2[n+]1CCCc1ccccc1)=C1/Sc2c(ccc3ccccc23)N1CCCc1ccccc1
IC50 (PRMT3; enzyme activity, inhibitor, radiometric): 2.1 µM

O=c1cc(-c2ccc(O)cc2)oc2c([C@@H]3O[C@H](CO)[C@@H](O)[C@H](O)[C@H]3O)c(O)cc(O)c12
IC50 (MAOA; enzyme activity, inhibitor): 38.6 µM

Nc1ncnc2c1ncn2[C@@H]1O[C@H](CSCCNC(=O)Nc2ccc(F)cc2)[C@@H](O)[C@H]1O
IC50 (PRMT3; enzyme activity, inhibitor, fluorescence): 2 µM

COc1cc2c(OC)nc3c4cc5c(cc4cc(OCCCN4CCCC4)c3c2cc1OC)OCO5
IC50 (TDP1; enzyme activity, inhibitor): 5.5 to 13 µM

C[C@@H]1O[C@@H](O[C@@H]2[C@@H](O)[C@H](OCCc3ccc(O)c(O)c3)O[C@H](CO)[C@H]2OC(=O)/C=C/c2ccc(O)c(O)c2)[C@H](O)[C@H](O)[C@H]1O
IC50 (LDHA; enzyme activity, inhibitor; pH 7.4): > 500 µM

Cc1nc2ccc(NC(=O)CCNC(=O)CCCc3ccc(CC(C(=O)O)C(=O)O)cc3)cc2s1
IC50 (LDHA; enzyme activity, inhibitor): 1.2 µM

CN(C)CCCN1c2ccccc2Sc2ccc(Cl)cc21
IC50 (GSR; enzyme activity, inhibitor, absorbance): > 100 µM

C[C@@H]1C[C@H]2O[C@@H]2/C=C\C=C\C(=O)Cc2cc(O)cc(O)c2C(=O)O1
IC50 (MAP3K7; enzyme activity, inhibitor, ATP luminescence): > 10 µM

Nc1ncnc2c1ncn2[C@@H]1O[C@H](COP(=O)(O)OP(=O)(O)O)[C@@H](O)[C@H]1O
IC50 (Nucleotide-binding oligomerization domain-containing protein 1 (NOD1, Homo sapiens, UniProt Q9Y239); ligand displacement, FP): 0.19 µM

O=C(O)CCc1nc(-c2ccccc2)c(-c2ccccc2)o1
IC50 (SLC22A6; transporter uptake, inhibitor): 0.891 µM

CCn1ncc2c1-c1cnc(N)c(c1)O[C@H](C)c1cc(F)ccc1-c1nn(C)nc1C2
IC50 (PTK2; enzyme activity, inhibitor, radiometric): 0.011 µM

NC(=O)c1cnc2[nH]ccc2c1N[C@@H]1[C@@H]2CC3C[C@H]1C[C@@](O)(C3)C2
IC50 (SLC22A6; transporter uptake, inhibitor, radiometric; 2 min): > 100 µM

O=c1oc(Cl)c(Cl)c2ccccc12
IC50 (Rhomboid protease AarA (Providencia stuartii, UniProt P46116); enzyme activity, inhibitor, fluorescence): 10 µM

C[C@@H](N)COc1ccc(-c2cnc3ccc(N[C@H](C)c4cccc(F)c4)nn23)cc1
IC50 (NTRK1; enzyme activity, inhibitor): 0.0044 µM

Cc1cnc(-c2ccc(-c3ccc(NC(=O)Nc4c(F)cc(F)cc4F)cc3F)c3c2C(=O)NC3)[nH]1
IC50 (NTRK1; enzyme activity, inhibitor): 0.0148 µM

COc1cc(/C=C/C(=O)N2CCC(Cc3ccccc3)CC2)ccc1OCc1ccccc1
IC50 (MAOA; enzyme activity, inhibitor, fluorescence): 80.7 µM

COc1cc(C(=O)O)ccc1O[C@@H]1O[C@H](CO)[C@@H](O)[C@H](O)[C@H]1O
IC50 (LDHA; enzyme activity, inhibitor; pH 7.4): > 500 µM

CCNC(=O)NCCSC[C@H]1O[C@@H](n2cnc3c(N)ncnc32)[C@H](O)[C@@H]1O
IC50 (PRMT3; enzyme activity, inhibitor, fluorescence): > 100 µM

C=CC(=O)Nc1cc(Nc2nccc(Nc3cc(Cl)c(F)cc3C(C)(C)O)n2)c(OC)cc1N1CC[C@@H](N(C)C)C1
IC50 (PTK2; enzyme activity, inhibitor; with preincubation): 0.255 µM

O=C(/C=C/c1ccc(O)c(O)c1)O[C@@H]1C[C@](O)(C(=O)O)C[C@@H](O)[C@H]1O
IC50 (LDHA; enzyme activity, inhibitor; pH 7.4): > 500 µM

Nc1ncnc2c1ncn2[C@@H]1O[C@H](CSCCNC(=O)NCCc2ccccc2)[C@@H](O)[C@H]1O
IC50 (PRMT3; enzyme activity, inhibitor, fluorescence): > 100 µM

C[C@@H]1C[C@@H](O)/C=C/C=C\CC(=O)Cc2c(Cl)c(O)cc(O)c2C(=O)O1
IC50 (MAP3K7; enzyme activity, inhibitor, ATP luminescence): > 10 µM

CC1=C[C@@]2(C[C@H](C)[C@H]3CC=C(C)[C@@H](O[C@@H]4O[C@H](CO)[C@@H](O)[C@H](O)[C@H]4O)[C@@H]3O2)OC1=O
IC50 (Tyrosine-protein phosphatase non-receptor type 1 (PTPN1, Homo sapiens, UniProt P18031); enzyme activity, inhibitor): 91.3 µM

Nc1ncnc2c1ncn2[C@@H]1O[C@H](CSCCNC(=O)Nc2ccccc2)[C@@H](O)[C@H]1O
IC50 (PRMT3; enzyme activity, inhibitor, fluorescence): 1.9 µM

COc1cccc(OC)c1OCCNCC1COc2ccccc2O1 (centres unmarked)
IC50 (Alpha-1A adrenergic receptor (ADRA1A, Homo sapiens, UniProt P35348); ligand displacement, radioligand): 0.00036 µM

C#Cc1ccc(C(=O)C2=C(C)C(=O)c3ccccc3C2=O)cc1
IC50 (GSR; enzyme activity, inhibitor; pH 6.9): 0.6 µM

O=C(Nc1ccc([N+](=O)[O-])cc1[N+](=O)[O-])c1ccccc1
IC50 (MAOA; enzyme activity, inhibitor): 0.126 µM

COc1cc2c(OC)nc3c4cc5c(cc4cc(OCCCN4CCC(O)CC4)c3c2cc1OC)OCO5
IC50 (TDP1; enzyme activity, inhibitor): 5.5 to 13 µM

CNC(=O)c1cc2c(Oc3ccc(NC(=O)C4(C(=O)Nc5ccc(F)cc5)CC4)cc3)ccnc2cc1OC
IC50 (RIPK2; enzyme activity, inhibitor, radiometric): 0.017 µM

CC(C)(C)n1nc(-c2ccc3nc(OC4CC4)ccc3c2)c(C(N)=O)c1N
IC50 (RIPK2; cell-free assay): 0.2 µM

COc1cc(C[C@H]2C(=O)OC[C@@H]2Cc2ccc(OC)c(OC)c2)ccc1O
IC50 (High affinity 3',5'-cyclic-AMP phosphodiesterase 7A (PDE7A, Homo sapiens, UniProt Q13946); enzyme activity, inhibitor): > 20 µM

Cc1ccc(NC(=O)c2ccc(C)c(C(F)(F)F)c2)cc1C#Cc1nn(C2CCC(O)CC2)c2ncnc(N)c12 (centres unmarked)
IC50 (NTRK1; enzyme activity, inhibitor, radiometric): > 10 µM

O=C(O)CSc1nnc(Br)n1-c1ccc(C2CC2)c2ccccc12
IC50 (Broad substrate specificity ATP-binding cassette transporter ABCG2 (ABCG2, Homo sapiens, UniProt Q9UNQ0); transporter uptake, inhibitor; Caco-2; 2 h): > 3000 µM

CC(C)C[C@H](NC(=O)[C@H]1O[C@@H]1C(=O)O)C(=O)NCCCCN=C(N)N
IC50 (Cathepsin S (CTSS, Homo sapiens, UniProt P25774); enzyme activity, inhibitor): 0.00174 µM

CCOCc1nc(O)c(-c2nnc(Cc3ccc(Cl)cn3)o2)c(O)c1-c1c(OC)cccc1OC
IC50 (Histamine H2 receptor (HRH2, Homo sapiens, UniProt P25021); ligand displacement, radioligand): > 30 µM
